Screening data as filed in PubChem BioAssay.
Pf gametocyte – late stage P. falciparum gametocyte viability inhibitors, primary screen, ATP luminescence, HTS; hit rate 0.065% among 150,000; P. falciparum stage V gametocytes, 24 h; inhibition, % at 10.9 µM; AID 743093, 2013;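 active = inhibition above the mean plus 3 SD of compounds within the control limits, set per campaign, cut at about 38% in these data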;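 note: 0% = DMSO wells and 100% = medium only without gametocytes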
ROMK mod – ROMK potassium channel modulators, primary screen, cell-based, thallium flux, MLSMR library; ATP-sensitive inward rectifier potassium channel 1 (Homo sapiens), P48048; Tet-inducible ROMK, thallium flux fluorescence; actives lie on both sides; B-score at 10 µM; hit rate 2% among 130,000;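 active = signal ratio slope over the read window, or its plate-corrected B-score, at least 3 SD from the plate mean, either direction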;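 note: B-score of the F/F0 ratio slope over 7 to 12 s after thallium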
Target sequence (P48048 whole entry, looked up): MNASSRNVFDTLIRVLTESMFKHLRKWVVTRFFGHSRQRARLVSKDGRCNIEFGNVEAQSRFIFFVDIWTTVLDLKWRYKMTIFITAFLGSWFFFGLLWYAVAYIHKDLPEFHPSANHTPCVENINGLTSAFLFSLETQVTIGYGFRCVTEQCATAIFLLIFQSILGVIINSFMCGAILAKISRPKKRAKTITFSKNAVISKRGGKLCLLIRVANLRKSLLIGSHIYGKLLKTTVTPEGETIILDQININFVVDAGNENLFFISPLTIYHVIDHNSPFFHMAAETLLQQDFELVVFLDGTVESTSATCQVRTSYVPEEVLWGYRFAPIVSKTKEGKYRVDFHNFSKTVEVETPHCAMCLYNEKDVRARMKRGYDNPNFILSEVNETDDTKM
Biofilm kill mix – clotrimazole potentiators killing C. albicans biofilm, primary screen, 4-compound mixtures; hit rate 0.02% among 120,000; C. albicans biofilm persisters + clotrimazole, fluorescence viability; primary screen in compound mixtures of four per well; inhibition, % at 7.6 µM;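 active = inhibition above 30.3% in the primary screen of four-compound pools, then above 30% when the compound was retested; inconclusive = passed the primary limit but could not be retested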;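 note: compounds exposed to preformed 24 h biofilms for 48 h; 0% = untreated biofilm control and 100% = clotrimazole plus chlorhexidine kill blank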
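Assay system: C. albicans biofilms / Medium: RPMI/MOPS medium, pH 7.0 / Schedule: biofilm formation 24 h, compound exposure 48 h, 37 °C / Measured by: Alamar Blue fluorescence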
ROMK retest – ROMK channel modulator hit retest, confirmation, cell-based, thallium flux, duplicate, resupplied hits. normalized thallium flux (F/F0 slope) at 10 µM. hit rate 54% among 3,000. shares compounds with ROMK mod. fluorescence ratio; stronger effect = lower value;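 active = Flux at 10 µM at least 3 SD below or above vehicle control mean in one or both replicates; inconclusive = no clear call, values can overlap the other calls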
* hit, by the source's call; ? = inconclusive; / = no result shown. This is one part of a sample in which hits are shown more often than they occur.

SMILES	Pf gametocyte	ROMK mod	Biofilm kill mix	ROMK retest
Clc1ccc(C2=C3CCCCn4c(-c5ccccc5)c[n+](c43)C2)cc1	/	/	/	0.064*
Cc1cccc(NC(=S)NC(C)(C)CC(C)(C)C)c1	-32	-0.37	10	/
O=C(O)CCC(=O)Nc1nnc(C(F)(F)F)s1	18	/	/	/
COc1cc(CN(C2CCCCC2C)S(=O)(=O)c2ccc(S(=O)(=O)NC3CC3)cc2)cc(OC)c1OC (stereo not drawn)	-8	0.023	11	/
Cc1cc(C)nc(SCc2ccc(C(=O)N/N=C3\CC(C)CC(C)(C)C3)cc2)n1 (stereo not drawn)	-2	/	9	/
CC12CC3(C)CC(C)(C1)CC(C(=O)NC(=S)NC(C)(C)C)(C2)C3	8	2.5*	8	?
COC(=O)[C@H](CCSC)NC(=O)Nc1ccc(C(C)C)cc1	-2	-0.39	/	/
O=C1c2ccccc2C(=O)N1CCCCN(C(=O)c1cccc([N+](=O)[O-])c1)c1ccc(Cl)cc1	-1	/	/	/
COc1ccc(CN(C)Cc2nc(Cc3cccc(F)c3)no2)c2cccnc12	-1	-1.6*	-5	?
COc1ccc(CNc2oc(COc3ccc(Cl)cc3)nc2C#N)cc1	8	-2.1*	/	0.073
O=C(O)c1ccc(CSc2nc3ccccc3c(=O)n2-c2ccccc2)cc1	4	/	/	/
CC(C)(C)OC(=O)NCCCC[C@H](NC(=O)c1nc[nH]c1C(=O)N1CCN(c2ccccc2)CC1)C(=O)OC(C)(C)C	-36	/	11	/
CCCOc1ccc(-c2c(=O)n(OCC(=O)OCC)c3ccccc3[n+]2[O-])cc1	5	/	/	/
Cn1c(=O)c2c(SCC(=O)N3CCCc4ccccc43)nc(C3CC3)nc2n(C)c1=O	/	/	/	0.071
CC1(C)NC(=O)N(CCCCOc2ccc(Cl)cc2)C1=O	-13	-0.31	/	/
COc1ccc2c(c1)c(C(O)CN1CCC(Cc3ccccc3)CC1)c(C)n2C (stereo not drawn)	/	/	/	0.058*
COc1cccc(-c2nnc3n2N=C(c2cc(OC)ccc2OC)CS3)c1	14	0.5	/	/
COc1ccc(C(=O)CCN2CCCCCC2)cc1	/	0.16	/	/
CCOCCCNC(=O)/C(C#N)=C/c1ccccc1F	8	-3.9*	9	0.052*
CCCCOCCCNC(=O)c1ccc(OC)cc1	20	-0.89	/	/
Cc1ccc(C#N)c(SCC(=O)Nc2nccs2)n1	6	-0.00028	-12	/
COc1cc(/C=C(\C#N)C(=O)N2CCOCC2)ccc1OCc1ccccc1	6	0.015	15	/
COc1ccc(/C=N/NC(=O)c2ccccc2Cl)cc1CSc1nc2ccccc2s1	13	/	/	/
Cn1ccs/c1=N\C(=O)Nc1cccc(Cl)c1	/	0.7	11	/
COc1ccc(CN2CCN(C(=O)C3CCC(CNS(=O)(=O)c4ccccc4)CC3)CC2)c(OC)c1OC (stereo not drawn)	-37	-0.052	11	/
SMILES	Pf gametocyte	ROMK mod	Biofilm kill mix	ROMK retest
CCn1ncc(C2=NOC(C(=O)NCc3ccccc3)C2)c1C (stereo not drawn)	16	3.1*	/	0.079
O=C(N/N=C/c1c(O)n(-c2ccccc2Cl)c(=O)c2ccccc12)C1COc2ccccc2O1 (stereo not drawn)	/	/	10	/
COc1ccccc1-c1ccc(/C=C2/C=C(C)OC2=O)o1	/	-1.1	19	/
Cc1ccc(-c2csc(NC(=O)C[n+]3cc(-c4ccccc4)n4c3CCC4)n2)cc1	8	-6.1*	0	0.06*
CCOCc1nnc(NC(=O)c2c(OC)cccc2OC)s1	/	3.3*	/	?
O=c1c2ccccc2nnn1CSc1nnc(-c2cccnc2)n1-c1ccccc1F	/	0.39	/	/
COc1ccccc1C1CC(c2ccccc2)=NN1S(=O)(=O)c1ccccc1 (stereo not drawn)	-6	/	8	/
O=C(CCCC(=O)N1CCN(c2ccc([N+](=O)[O-])cc2)CC1)c1ccccc1	/	-3.2*	6	0.058*
Cc1ccc(S(=O)(=O)N2CCN(C(=O)N3CCOCC3)C2c2ccc(N(C)C)cc2)cc1 (stereo not drawn)	/	1.4	/	/
CCCCOc1ccccc1C1CC(=O)NC2=C1C(=O)CCC2 (stereo not drawn)	8	4.7*	/	0.089
CN(C)C(CNC(=O)c1cccc(OC(F)F)c1)c1ccco1 (stereo not drawn)	/	1.1*	5	0.088
CCn1c(/C=C/c2c[nH]c3ccccc23)nc2ccccc2c1=O	8	/	31	/
CCn1cc(C(=O)OCC(=O)c2cc(C)n(-c3ccc(OC(F)F)cc3)c2C)c(=O)c2ccc(C)nc21	-9	-3.2*	7	0.063*
COc1ccc(NC(=O)CSc2ccc3c4c(cccc24)C(=O)c2ccccc2-3)cc1	10	/	/	/
CCCCCCCCCCCCOC(=O)C[N+](C)(C)C	-11	-3.8*	15	0.048*
COc1ccccc1/C=C/C(=O)Nc1cccc(C(C)=O)c1	-7	-2.2	7	/
CC(=O)Nc1ccc(NC(=O)CN(C)CC(=O)Nc2ccccc2Br)cc1	/	0.95	4	/
Fc1ccc(NCc2n[nH]c(=S)n2Cc2ccccc2)cc1	-28	-0.6	6	/
CCC(=O)N1c2ccccc2NC2=C(C(=O)CC(c3ccco3)C2)C1c1ccco1 (stereo not drawn)	16	-0.53	/	/
O=[N+]([O-])c1cc(S(=O)(=O)NCCN2CCOCC2)ccc1Sc1nnnn1-c1ccccc1	/	-0.24	21	/
Cc1ccccc1Cn1cc(C)c(=O)[nH]c1=O	-19	2.1*	7	0.073
CN(C)NC(=O)C12CCC(C)(C(=O)O1)C2(C)C (stereo not drawn)	/	0.2	23	/
Cc1ccc(NC(=O)NCc2ccccn2)cc1	-7	-0.88	12	/
O=S(=O)(c1ccc(Cl)s1)N1CCN(Cc2ccccc2)CC1	/	-1.9	/	/
C=CCNc1sc(C(=O)c2ccc(Br)s2)c(N)c1C#N	-8	-3.6*	/	0.056*
SMILES	Pf gametocyte	ROMK mod	Biofilm kill mix	ROMK retest
CC(=O)O[C@]1(C(C)=O)CC[C@H]2[C@@H]3C=C(Cl)C4=CC(=O)CC[C@]4(C)[C@H]3CC[C@@]21C	/	/	9	0.075
CCOC(=O)c1nnn2c1nc(Nc1cccc(C(F)(F)F)c1)c1ccccc12	-16	-0.32	25	/
Cn1c(N2CCOCC2)nc2c1c(=O)n(Cc1ccc(Cl)c(Cl)c1)c(=O)n2C	17	-3.7*	/	0.068*
COc1ccc(C(=S)N2CCOCC2)cc1OS(=O)(=O)c1ccccc1[N+](=O)[O-]	16	-0.36	17	/
Cc1ccc(C2C(C#N)=C(N)Oc3n[nH]c(-c4cccs4)c32)cc1 (stereo not drawn)	/	0.095	6	/
O=C(NCCSC1CCCCC1)c1ccccc1	/	-0.17	7	/
Cc1cccc(C(=O)n2cnnc2N)c1	-1	-1.4	-7	/
Cc1ccc(OCCOCCn2cnc3ccccc3c2=O)c([N+](=O)[O-])c1	16	1.7	6	/
CC1=NN(CCC#N)C(=O)/C1=C/c1ccc(N(C)C)cc1	-4	-1.2	5	/
COc1ccc(C(=O)Nc2nnc(-c3ccccc3)o2)cc1OC	-6	0.33	/	/
Cc1cc(C)n2c(=O)c3ccc(Cl)cc3nc2c1C#N	-26	2.5	10	/
CN(C)CCCNC(=O)/C(=C\c1ccc(-c2ccc(Br)cc2)o1)NC(=O)c1ccccc1	-8	-3.9*	9	0.054*
Cc1cc(/C=N/NC(N)=S)c(C)n1-c1ccc(Br)cc1	/	0.49	8	/
COc1ccc(C(=O)/C=C/Nc2ccc(S(N)(=O)=O)cc2)cc1OC	-5	/	18	/
